UPR XBP1 act = adaptive UPR (XBP1) activation | CHO-XBP1 luciferase reporter, IRE1-XBP1 UPR activation, luminescence; percent of tunicamycin response, DMSO as zero | activation, % at 20 µM | 330,000 tested, 0.33% active | AID 463104;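 active = versus positive control, 20 µM dose yields 30% or more activation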
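Assay system: IRE1-XBP1 luciferase reporter CHO line. Input: 1000 cells/well. Buffer or medium: F12 with 10% serum. Doses: 20 µM, 1% DMSO. Times: overnight seeding at 37 °C, 6 h compound treatment at 37 °C. Technique: Steady-Glo luciferase glow luminescence, 10 min after reagent addition.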
ABHD5-PLIN5 inh = inhibitors of human ABHD5-perilipin-5 interaction; 360,000 tested, 0.78% active; inhibition, % at 4 µM; Q00G26+Q8WTS1; Split G. princeps luciferase complementation, luminescence, 4 h;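 active = inhibition above the mean inhibition across every tested compound plus 3 SD, cut at about 22% in these data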
Target sequence (Q00G26 whole entry, looked up): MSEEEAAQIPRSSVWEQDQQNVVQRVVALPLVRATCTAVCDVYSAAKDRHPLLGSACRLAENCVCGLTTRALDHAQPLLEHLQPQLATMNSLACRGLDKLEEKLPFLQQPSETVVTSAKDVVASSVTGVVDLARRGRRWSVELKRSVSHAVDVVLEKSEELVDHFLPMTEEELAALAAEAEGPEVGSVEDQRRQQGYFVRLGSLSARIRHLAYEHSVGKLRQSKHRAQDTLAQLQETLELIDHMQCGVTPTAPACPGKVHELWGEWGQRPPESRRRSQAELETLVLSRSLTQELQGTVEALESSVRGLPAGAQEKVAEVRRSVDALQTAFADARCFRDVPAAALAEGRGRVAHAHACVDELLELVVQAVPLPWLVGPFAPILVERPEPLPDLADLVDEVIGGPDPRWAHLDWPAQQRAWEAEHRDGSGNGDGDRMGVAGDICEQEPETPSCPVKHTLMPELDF
Target sequence (Q8WTS1 whole entry, looked up): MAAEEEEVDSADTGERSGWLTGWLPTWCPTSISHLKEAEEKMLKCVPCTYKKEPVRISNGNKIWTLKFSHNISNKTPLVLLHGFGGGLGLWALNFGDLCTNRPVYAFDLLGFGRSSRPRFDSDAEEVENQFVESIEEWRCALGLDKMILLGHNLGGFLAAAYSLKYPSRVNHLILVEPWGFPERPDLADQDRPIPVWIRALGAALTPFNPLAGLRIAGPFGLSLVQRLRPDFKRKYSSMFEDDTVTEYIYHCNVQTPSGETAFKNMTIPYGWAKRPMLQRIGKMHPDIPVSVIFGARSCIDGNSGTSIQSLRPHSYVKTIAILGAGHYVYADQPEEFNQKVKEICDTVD
UPR CHOP act = activators of apoptotic arm of unfolded protein response (CHOP). CHO-CHOP luciferase reporter, UPR activation, luminescence; percent of tunicamycin response over DMSO baseline. activation, % at 10 µM. 330,000 tested, 0.34% active;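 active = at 10 µM dose, activation of 40% or more, normalized to positive control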
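Assay system: CHO cells with stable CHOP pathway luciferase reporter; Buffer or medium: F12 plus 10% serum; Times: 16-18 h cell attachment, then 6 h compound exposure, 37 °C; Signal: luciferase luminescence; Read-out basis: percent activation relative to tunicamycin control; Control set: tunicamycin high control, DMSO low control.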
Mdm2 MdmX PPI = human Mdm2/MdmX binding inhibition; O15151+Q00987; SaOS-2 split-luciferase Mdm2/MdmX complementation, luminescence; inhibition, % at 8 µM; 330,000 tested, 3% active; AID 485346;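 active = inhibition of at least 50% at 8 µM in the primary screen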
Granule exo inh = blocks lytic granule exocytosis; TALL-104 LAMP-1 surface exposure, flow cytometry; cells stimulated with thapsigargin and PMA; inhibition, % at 10 µM; 360,000 tested, 0.66% active;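 active = inhibition above about 55%, limit read from the data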
Mdm2-MdmX conf = confirmation of human Mdm2/MdmX interaction inhibitors; Mdm2-MdmX binding, luminescent assay; inhibition, % at 8 µM; shares compounds with Mdm2 MdmX PPI; AID 489028; 10,000 tested, 55% active; in the data active = inhibition above about 40%
Full FLuc ctr = counter-screen for Mdm2/MdmX inhibitors: full-length luciferase | shares compounds with Mdm2 MdmX PPI | SaOS-2 full-length luciferase counterscreen, luminescence | inhibition, % at 8 µM | 6,200 tested, 77% active;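 active = mean inhibition at 8 µM reaching about 37%, which flags the compound as non-specific, limit read from the data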;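 note: p53-null SaOS-2 cells with luciferase driven by a doxycycline-inducible promoter; compound on cells about two nights before reading with doxycycline added after day one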
A number is an active result; n = inactive; x = no result given. An excerpt weighted towards active compounds, which were near 4% of everything screened.

SMILES	UPR XBP1 act	ABHD5-PLIN5 inh	UPR CHOP act	Mdm2 MdmX PPI	Granule exo inh	Mdm2-MdmX conf	Full FLuc ctr
COC(=O)Cn1c(=O)c(C(=O)CCl)c(N)n(Cc2ccccc2)c1=O	n	n	n	74.6	n	48.5	69.6
COc1ccc(CNC(=O)CN2C(=O)COc3ccc(S(=O)(=O)NC4CCCC4)cc32)cc1	n	n	n	n	n	x	x
CC(C)N(c1ccccc1)c1ccc(NC(=O)CCl)cc1	n	n	n	96.8	n	99.0	51.3
NS(=O)(=O)c1ccc(CCNC(=O)c2cc(-c3ccccc3)nc3ccccc23)cc1	n	n	n	n	n	x	x
COc1cc(CNC(C)c2ccccc2)cc(Cl)c1OCC(=O)Nc1ccccc1 (configuration not stated)	n	n	n	67.7	n	56.3	51.5
N/C(=N\OC(=O)c1cnn(-c2ccccc2)c1C(F)(F)F)c1cc(C(F)(F)F)cc(C(F)(F)F)c1	n	x	n	52	n	n	x
CCOc1cc(/C=C/C(=O)c2ccc3c(c2)OCCO3)ccc1OCC(=O)N(C)C	n	n	n	55	n	n	51
C=CCn1cc(CN2CCC(C(=O)Nc3cccc(-c4cccc(Cl)c4)c3)CC2)c(C)n1	n	n	n	81	n	n	x
CCOC(=O)CCSc1nc2c(c(C(F)(F)F)c1C#N)CCC2	n	n	n	n	n	x	x
CC[C@H](C)Cc1cn([C@@H](CCCN=C(NC(=O)OC(C)(C)C)NC(=O)OC(C)(C)C)C(=O)NCCCCCCCCCCC(=O)N2CCN(C(=O)OC(C)(C)C)CC2)nn1	n	n	n	66	n	n	x
O=C(NCc1ccccc1)C1=C[C@@H](c2csc3ccccc23)C[C@@H](OCCCCO)O1	n	x	n	74	x	75	39
COc1ccc(Cl)cc1NC(=O)CSc1ncnc2c1oc1ccccc12	n	n	n	n	n	x	x
CCOC(=O)C1=C(C)N=c2s/c(=C\c3cccc(OCC(=O)O)c3)c(=O)n2C1c1ccccc1OC (configuration not stated)	n	n	n	n	n	x	x
Nc1ccc(C(=O)OCc2nc3cc4ccccc4cc3[nH]2)cc1	n	n	n	74	n	82	n
CC(C)Nc1ncnc2ccc(Br)cc12	n	n	n	67	n	68	n
C/C(=N\NC(=O)c1c(Br)cnn1C)c1ccc(NC(=O)c2ccc(F)cc2)cc1	n	n	n	67	n	n	x
CCOC(=O)c1c(C)n(-c2ccc(C)cc2)c2ccc(OCC(O)CNCCCO)cc12 (configuration not stated)	n	n	n	89.2	n	n	x
CCC(c1nnnn1Cc1ccco1)N(Cc1ccccc1OC)Cc1cc2cc(C)ccc2[nH]c1=O (configuration not stated)	n	n	n	n	n	x	x
CC(C)(C)NC(=O)C(c1ccncc1)N(Cc1cccs1)C(=O)Cn1nnc(-c2ccc(F)cc2)n1 (configuration not stated)	n	n	n	53	n	43	55
CCOc1ccc(C2=Nn3c(nnc3-c3ccccc3OC)SC2)cc1	x	n	x	x	n	x	x
CCOc1ccccc1CNC(=O)c1cc2oc3ccccc3c2n1CC	n	n	n	93	n	89	n
Cn1nnnc1SCC1=C(C(=O)O)N2C(=O)[C@@H](NC(=O)[C@H](O)c3ccccc3)[C@H]2SC1	n	n	n	n	n	x	x
CCCn1ncc(CN2CCC(C(=O)Nc3cccc(-c4cccc(F)c4)c3)CC2)c1C	n	n	n	87	n	46	71
COc1cccc(NC(=O)CN(C)C(=O)c2cc(-c3ccc(F)cc3)nc3ccccc23)c1	n	n	n	62.3	n	n	x
COc1ccc(-c2cc(C(=O)N(C)CCc3ccc(OC)c(OC)c3)c3ccccc3n2)cc1	n	n	n	n	n	x	x
SMILES	UPR XBP1 act	ABHD5-PLIN5 inh	UPR CHOP act	Mdm2 MdmX PPI	Granule exo inh	Mdm2-MdmX conf	Full FLuc ctr
O=C(COC(=O)c1c2c(nc3ccccc13)/C(=C\c1cccs1)CCC2)Nc1ccccc1	n	n	n	52	n	n	x
Cc1cc2oc(=O)sc2cc1NS(=O)(=O)c1cccc2cccnc12	n	n	n	n	n	x	x
CC1(NC(=O)CC(c2ccccc2)(c2ccccc2)c2ccccc2)CCN(CCCc2ccccc2)C1=O (configuration not stated)	n	n	n	76.3	n	n	x
O=C(CSc1nnc(-c2ccccc2O)o1)N1CCOCC1	n	n	n	n	n	x	x
NC(N)=NN=C1CCCCCCCCCCC1	n	n	n	59.9	n	42.7	57.8
O=C(Nc1nc(-c2ccccn2)cs1)c1ccc(-c2ccccc2F)o1	n	n	n	57.3	n	50.5	62.8
Cc1ccc(S(=O)(=O)Nc2ccc(C(=O)NCc3ccncc3)cc2)cc1	n	n	n	n	n	x	x
CC(C)Nc1nc(Cl)nc(N(C#N)CN2C(=O)c3ccccc3S2(=O)=O)n1	n	n	n	n	n	x	x
O=C(NCc1ccccc1)c1cccc(COc2ccc3c(c2)CCC3)c1	n	n	n	n	n	x	x
COC(=O)C(Cc1ccccc1)NC(=O)CNS(=O)(=O)c1ccc(Br)cc1 (configuration not stated)	n	n	n	n	n	x	x
CCOC(=O)c1cc2sc(C)cc2n1CC(=O)N1CCc2ccccc21	n	n	n	n	n	x	x
COc1ccccc1NC(=O)c1nc(S(=O)(=O)Cc2ccccc2)ncc1Cl	n	n	n	97.1	n	70.0	50.5
COc1ccc(CN2CCC[C@]3(N[C@H](c4ccc(OC)cc4)[C@@H]4C(=O)N(Cc5ccccc5)C(=O)[C@@H]43)C2=O)cc1	x	n	x	x	n	x	x
CN1Cc2sc(NC(=S)NC(=O)c3ccccc3)c(C#N)c2CC1(C)C	n	x	n	58.2	x	62.0	61.0
COc1cc(NS(=O)(=O)c2cn(C)cn2)cc(OC)c1OC	n	n	n	n	n	x	x
O=C(COc1ccccc1C(=O)O)Nc1cccc2ccccc12	n	n	n	n	n	x	x
COc1cc(-c2c(C#N)c(N)nc3c2c(C)nn3-c2ccc(C)c(C)c2)cc(OC)c1OC	n	n	n	n	n	x	x
COc1ccc2ccccc2c1/C=N\NC(=O)c1cccnc1	n	n	n	n	n	x	x
NC(=O)c1ccc(NC(=O)C#Cc2ccccc2)cc1	n	n	n	85	n	77	51
Cc1ccc(Cn2c(O)c(N=NC(=S)Nc3ccccc3F)c3ccccc32)cc1	n	n	n	57	n	60	48
Cc1ccn2c(=O)nc(SCC(=O)N3N=C(c4cccs4)CC3c3ccc(F)cc3)nc2c1 (configuration not stated)	n	n	n	n	n	x	x
